Five molecules from publication PMC7563999 (Acta Pharmaceutica Sinica. B, 2020) can be followed below.

Values joined by “and” are separate entries in the source; they are usually repeats but may differ in a detail not shown here. Equal entries are not always repeated. “Also recorded” adds a separate entry of the source.

For one series, the target named is T1, α1A-AR (Homo sapiens, UniProt P35348).
T1 sequence (P35348 1-466): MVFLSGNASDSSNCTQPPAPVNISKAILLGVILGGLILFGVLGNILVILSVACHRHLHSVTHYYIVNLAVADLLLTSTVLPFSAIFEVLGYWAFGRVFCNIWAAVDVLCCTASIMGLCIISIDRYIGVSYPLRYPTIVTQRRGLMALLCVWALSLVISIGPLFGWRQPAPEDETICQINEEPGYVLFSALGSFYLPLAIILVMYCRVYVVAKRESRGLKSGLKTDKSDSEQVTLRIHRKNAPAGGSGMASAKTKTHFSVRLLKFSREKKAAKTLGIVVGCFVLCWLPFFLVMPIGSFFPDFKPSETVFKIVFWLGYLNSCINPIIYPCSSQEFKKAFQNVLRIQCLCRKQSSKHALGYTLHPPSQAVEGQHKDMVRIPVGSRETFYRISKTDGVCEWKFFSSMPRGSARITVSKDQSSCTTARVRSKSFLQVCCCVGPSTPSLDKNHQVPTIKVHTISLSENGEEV
The series can be described thus: Western blot analysis of α1A-AR level in α1A-AR stably transfected HEK293 cells. Type of series: cell-based. To be noted: for effect on α1A-AR level (Western blot, in words): α1A-AR HEK293 cells, indicated concentrations 12 h, 3 μmol/L for indicated time; for DC50: read-out: DC50 (concentration required for 50% protein degradation) of α1A-AR, α1A-AR stably transfected HEK293 cells, 12 h, Western blot. (Immunoblotting shows a protein as a band on a membrane.)

In the next series the test system is PC-3 cells. Description: CCK-8 antiproliferation assay on PC-3 cells. Type of series: cell-based. To be noted: for IC50: Homo sapiens, PC-3, 48 h, read-out: antiproliferative activity IC50; for antiproliferation activity on PC-3 cells (in words): 1–100 μmol/L, 48 h. The essentials:
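PC-3 cells in RPMI-1640 with 10% FBS, 37 °C, 5% CO2. Seeded at 5000 cells/well, left 24 h, then exposed to test compound for 48 h; controls received DMSO only. CCK-8 reagent (WST-8/PMS) was added for 1 h at 37 °C and absorbance read at 450 nm. Viability was calculated against untreated-cell and cell-free blank wells.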
On the technique in general: Tetrazolium dyes change colour on reduction, which living cells bring about.

The target in another series is T2, α1D-AR (Homo sapiens, UniProt P25100).
T2 sequence (P25100 1-572): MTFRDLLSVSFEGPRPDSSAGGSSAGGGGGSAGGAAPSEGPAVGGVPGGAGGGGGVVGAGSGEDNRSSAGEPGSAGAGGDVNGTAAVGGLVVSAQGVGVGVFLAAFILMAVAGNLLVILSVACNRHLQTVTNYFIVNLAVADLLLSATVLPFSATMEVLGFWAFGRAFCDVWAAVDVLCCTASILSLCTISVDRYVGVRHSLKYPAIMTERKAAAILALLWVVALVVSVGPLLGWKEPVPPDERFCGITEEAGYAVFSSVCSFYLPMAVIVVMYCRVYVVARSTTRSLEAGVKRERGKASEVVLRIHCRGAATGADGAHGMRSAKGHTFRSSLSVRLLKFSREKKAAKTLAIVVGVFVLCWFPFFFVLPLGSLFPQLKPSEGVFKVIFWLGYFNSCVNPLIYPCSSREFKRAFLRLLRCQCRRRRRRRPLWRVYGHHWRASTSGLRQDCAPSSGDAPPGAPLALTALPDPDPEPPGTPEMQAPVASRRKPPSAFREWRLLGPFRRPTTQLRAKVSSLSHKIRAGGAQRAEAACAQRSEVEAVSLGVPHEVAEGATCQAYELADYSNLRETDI
The series can be described thus: Western blot analysis of α1D-AR level in stably transfected HEK293 cells. It counts as cell-based. To be noted: 12 h.

For series [1], the system named is PC-3 derived prostate cancer xenografts. The series can be described thus: PC-3 tumor xenograft model in nude mice. It counts as in vivo. To be noted: 50 mg/kg daily intraperitoneal, two weeks. In short, it runs like this:
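Four-week-old nude mice were given PC-3 cells subcutaneously (10⁶ cells/mouse). At 400 mm³ tumour volume they were split into two groups (n = 5). Each group received test compound or vehicle (10% DMSO + 10% PEG400 + 80% saline) i.p. daily for two weeks. Caliper tumour volume and body weight were taken every 2–3 days. Tumours were harvested 12 h after the last dose.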

For the next series, the target named is T3, α1B-AR (Homo sapiens, UniProt P35368).
T3 sequence (P35368 1-520): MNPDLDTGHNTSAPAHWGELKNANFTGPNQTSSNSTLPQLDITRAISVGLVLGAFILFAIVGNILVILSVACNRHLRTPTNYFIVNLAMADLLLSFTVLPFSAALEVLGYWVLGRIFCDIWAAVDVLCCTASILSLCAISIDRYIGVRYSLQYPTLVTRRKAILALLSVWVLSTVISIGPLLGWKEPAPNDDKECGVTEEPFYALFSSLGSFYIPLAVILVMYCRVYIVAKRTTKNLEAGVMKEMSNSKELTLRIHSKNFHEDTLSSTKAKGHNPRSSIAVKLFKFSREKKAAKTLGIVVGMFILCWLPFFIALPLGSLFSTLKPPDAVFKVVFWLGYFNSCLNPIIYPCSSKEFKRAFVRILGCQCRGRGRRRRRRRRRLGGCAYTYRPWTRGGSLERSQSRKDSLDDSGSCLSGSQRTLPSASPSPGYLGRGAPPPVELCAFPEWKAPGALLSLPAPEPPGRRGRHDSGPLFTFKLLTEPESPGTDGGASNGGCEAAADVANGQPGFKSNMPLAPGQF
The series can be described thus: Western blot analysis of α1B-AR level in stably transfected HEK293 cells. It counts as cell-based. To be noted: 12 h.

Take `COc1cc2nc(N3CCN(C(=O)c4cn(CCOCCOCCOCC(=O)Nc5cccc6c5C(=O)N(C5CCC(=O)N(C)C5=O)C6=O)nn4)CC3)nc(N)c2cc1OC` (centres unmarked) [Compound 11, 2-(2-(2-(2-(4-(4-(4-Amino-6,7-dimethoxyquinazolin-2-yl)piperazine-1-carbonyl)-1H-1,2,3-triazol-1-yl)ethoxy)ethoxy)ethoxy)-N-(2-(1-methyl-2,6-dioxopiperidin-3-yl)-1,3-dioxoisoindolin4-yl)acetamide]: at α1A-AR, the “effect on α1A-AR level (Western blot, in words)” value is reported as “incapable of inducing α1A-AR degradation”.

As usually defined, the IC50 is the concentration needed to halve the response being measured. For `COc1cc2nc(N3CCN(C(=O)c4ccco4)CC3)nc(N)c2cc1OC` [Prazosin, prazosin, reference compound], the IC50 with PC-3 cells amounted to 11.7 µM.

For orientation: Dmax means the largest share of the target that was removed. On to `COc1cc2nc(N3CCN(C(=O)c4cn(CCOCCOCCOCC(=O)Nc5cccc6c5C(=O)N(C5CCC(=O)NC5=O)C6=O)nn4)CC3)nc(N)c2cc1OC` (centres unmarked) [Compound 9c, 2-(2-(2-(2-(4-(4-(4-Amino-6,7-dimethoxyquinazolin-2-yl)piperazine-1-carbonyl)-1H-1,2,3-triazol-1-yl)ethoxy)ethoxy)ethoxy)-N-(2-(2,6-dioxopiperidin-3-yl)-1,3-dioxoisoindolin-4-yl)acetamide], for which the “influence on α1D-AR level (in words)” value at α1D-AR is “slight influence”. For the same molecule, the “average tumor size and mass vs vehicle-treated group (in words)” value in series [1] is listed as “noticeably decreased”. For the same molecule, the “body weight (in words)” value in series [1] (nude mice) was “without noticeable loss of body weight”. The “effect on tumor growth (in words)” value in series [1] (nude mice with PC-3 xenografts) is “significant antitumor effect; also recorded: significant suppression of tumor growth”. Besides, the “degradation activity for α1B-AR (in words)” value at α1B-AR is “no degradation activity”. Also, on α1A-AR (HEK293, read-out: maximal level of degradation (Dmax) of α1A-AR), the Dmax turned out to be 94%. Besides, the “time for α1A-AR level to recover to basal level after washout” value on α1A-AR (after 12 h pretreatment with 10 μmol/L, cells washed thoroughly) is reported as “approximately 24 h”. Also, the “α1A-AR degradation after bortezomib pretreatment (in words)” value on α1A-AR (pretreatment of cells using bortezomib for more than 7 h) was “could no longer trigger the degradation”. Also, the DC50 at α1A-AR was ~2.86 µM and 2.86 µM. In addition, in the series on PC-3 cells, the IC50 was 6.12 µM and the “antiproliferation activity on PC-3 cells (in words)” value (from here on “antiproliferation activity”) is recorded as “concentration-dependent antiproliferation activities”.

For the molecule `COc1cc2nc(N3CCN(C(=O)c4cn(CCOCCOCC(=O)Nc5cccc6c5C(=O)N(C5CCC(=O)NC5=O)C6=O)nn4)CC3)nc(N)c2cc1OC` (centres unmarked) [Compound 9b, 2-(2-(2-(4-(4-(4-Amino-6,7-dimethoxyquinazolin-2-yl)piperazine-1-carbonyl)-1H-1,2,3-triazol-1-yl)ethoxy)ethoxy)-N-(2-(2,6-dioxopiperidin-3-yl)-1,3-dioxoisoindolin-4-yl)acetamide], at α1A-AR, the “effect on α1A-AR level (Western blot, in words)” value is “did not show too much effect”. In the series with PC-3 cells, the “antiproliferation activity” value is listed as “much less influence”.

For the molecule `COc1cc2nc(N3CCN(C(=O)c4cn(CCOCC(=O)Nc5cccc6c5C(=O)N(C5CCC(=O)NC5=O)C6=O)nn4)CC3)nc(N)c2cc1OC` (centres unmarked) [Compound 9a, 2-(2-(4-(4-(4-Amino-6,7-dimethoxyquinazolin-2-yl)piperazine-1-carbonyl)-1H-1,2,3-triazol-1-yl)ethoxy)-N-(2-(2,6-dioxopiperidin-3-yl)-1,3-dioxoisoindolin-4-yl)acetamide], the DC50 on α1A-AR is about 4.32 µM. Also, the “antiproliferation activity” value in the series on PC-3 cells is on record as “concentration-dependent antiproliferation activities”.
